Laboratory results: ChEMBL document CHEMBL1687689, “Concise syntheses of the abyssinones and discovery of new inhibitors of prostate cancer and MMP-2 expression” (2010)
The source made the active and inactive calls. The rule behind the calls is not given here.

Key:
[1] = test system: PC-3M; test: (§1) Cytotoxicity in human PC3M cells assessed as inhibition of cell proliferation upto 50 uM after 3 days by MTT assay; format: functional
Procedure, shortened: (§2)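 Metastatic variant PC3-M human prostate cancer cells in exponential growth exposed 3 days to 0−50 μM of each racemate or enantiomer; viability by MTT, absorbance at 540 nm. CC50 derived from the concentration-response. For the 50 μM readout, absorbance at 72 h compared with untreated cells at the start (t = 0 h).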

[2] = Cytotoxicity in human PC3M cells assessed as inhibition of cell proliferation after 3 days by MTT assay; format: functional; details: PC-3M, 72 h; procedure, shortened: as §2
[3] = as §1; format: functional, PC-3M; procedure, shortened: as §2
[4] = test system: PC-3M; test: Inhibition of MMP-2 mRNA expression in human PC3M cells at 3 uM after 3 days by qRT-PCR analysis relative to untreated control; format: functional; details: 72 h

Structure (SMILES) | inhibition [1] | CC50 [2] [µM] | fold change (FC) [3] | inhibition at 3 µM [4] [%]
CC1(C)C=Cc2cc([C@H]3CC(=O)c4ccc(O)cc4O3)ccc2O1 | Active |  |  | 
CC1(C)C=Cc2cc([C@@H]3CC(=O)c4ccc(O)cc4O3)ccc2O1 | Active |  |  | 
CC(C)=CCc1cc(C2CC(=O)c3ccc(O)cc3O2)ccc1O (racemic) | Active |  |  | 
CC1(C)C=Cc2cc(C3CC(=O)c4ccc(O)cc4O3)ccc2O1 (racemic) | Active |  |  | 
CC(C)=CCc1cc([C@H]2CC(=O)c3ccc(O)cc3O2)ccc1O | Active |  |  | 
COc1c(CC=C(C)C)cc([C@H]2CC(=O)c3ccc(O)cc3O2)cc1CC=C(C)C | Active | 46 |  | 
CC(C)=CCc1cc([C@@H]2CC(=O)c3ccc(O)cc3O2)ccc1O | Active |  |  | 
COc1c(CC=C(C)C)cc(C2CC(=O)c3ccc(O)cc3O2)cc1CC=C(C)C (racemic) | Active | 33 |  | 
CC(C)=CCc1cc(C2CC(=O)c3ccc(O)cc3O2)cc2c1OC(C)(C)C=C2 (racemic) | Active | 57 |  | 
COc1c(CC=C(C)C)cc([C@@H]2CC(=O)c3ccc(O)cc3O2)cc1CC=C(C)C | Active | 12 | 2 | 
CC(C)=CCc1cc([C@H]2CC(=O)c3ccc(O)cc3O2)cc2c1OC(C)(C)C=C2 | Active | 42 |  | 65
